{"source": "paper PMC3628437", "about": "(Antiviral research, 2013)", "key": {"hepatitis B virus (HBV)": {"system": "hepatitis B virus (HBV)", "assay": "Real-time immune-absorbance PCR", "type": "cell-based", "conditions": "for Fold HBV reduction / Reduction of HBV virion levels in culture medium: G2.215 cells; for Fold HBV reduction: 10 μM compound, HBV DNA in culture medium by IA-PCR; for Reduction of HBV virion levels in culture medium: 5μM"}, "equine herpesvirus-4": {"system": "equine herpesvirus-4", "conditions": "ref Romanowski et al., 1999; Storey et al., 2002; cited from earlier work"}, "[1]": {"system": "HBV large surface protein (LHBs)", "assay": "Western blot of LHBs-containing HBV particles in G2.215 culture medium", "type": "cell-based, hepatitis B virus", "conditions": "G2.215 cells, 10 or 20μM, 6 day treatment"}, "HBV replication [2]": {"system": "HBV replication", "assay": "Southern blot of cellular HBV replication intermediates in G2.215 cells", "type": "cell-based, hepatitis B virus", "conditions": "any concentration tested", "how_it_was_run": "(§1)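 Cytoplasmic core DNA: one 6-well-plate well lysed 10 min at 37°C in Tris-EDTA pH 8.0 with NP40/sucrose. Nuclei removed; capsids PEG8000/NaCl-precipitated 2 h at 4°C, pronase/SDS-digested 1 h at 37°C, phenol-extracted, ethanol-precipitated. Half run on 1.5% agarose, depurinated, denatured, neutralised, blotted and probed with α-32P-UTP HBV probe for RC, DSL and SS forms. HepDE19 tet-free 5 days before dosing; G2.215 kept in G418.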"}, "feline herpesvirus-1": {"system": "feline herpesvirus-1", "conditions": "ref Romanowski et al., 1999; Storey et al., 2002; cited from earlier work"}, "HBV replication [3]": {"system": "HBV replication", "assay": "Southern blot of cellular HBV DNA in HepDE19 cells", "type": "cell-based, hepatitis B virus", "conditions": "up to 10 μM", "how_it_was_run": "as §1"}, "Varicella Zoster Virus": {"system": "Varicella Zoster Virus", "conditions": "ref Mekler et al., 1969; cited from earlier work"}, "HBV virions": {"system": "HBV virions", "type": "cell-based, hepatitis B virus", "conditions": "HepDE19 cells, 5 day treatment", "how_it_was_run": "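HepDE19 cells (DMEM/F12, 10% FBS, tetracycline-suppressed) were switched to tet-free medium for 5 days, then dosed for 5 days at several concentrations (0.5% DMSO final). Virions from 1ml clarified medium were precipitated with 10% PEG8000 (final), 1 h at 4°C, pelleted and dissolved in TNE pH7.4. Run on non-denaturing 1% agarose to separate virions from naked nucleocapsids, then blotted and hybridized with labeled HBV probe.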"}, "influenza virus": {"system": "influenza virus", "conditions": "ref Mekler et al., 1969; cited from earlier work"}}, "data": [{"molecule": "O=C(c1ccc(OCCN2CCCCC2)cc1)c1c(-c2ccc(O)cc2)sc2cc(O)ccc12", "note": "[Raloxifene]", "values": [{"measurement": "Fold HBV reduction", "setting": "hepatitis B virus (HBV); 6 days", "value": 3.5, "unit": "Fold"}]}, {"molecule": "C[C@@H]1C/C=C/C=C/C=C/C=C/[C@H](O[C@@H]2O[C@H](C)[C@@H](O)[C@H](N)[C@@H]2O)C[C@@H]2O[C@](O)(C[C@@H](O)C[C@H]3O[C@@H]3/C=C/C(=O)O1)C[C@H](O)[C@H]2C(=O)O", "note": "[Natamycin]", "values": [{"measurement": "Fold HBV reduction", "setting": "hepatitis B virus (HBV); 6 days", "value": 4, "unit": "Fold"}]}, {"molecule": "CCCOc1ccc(C(=O)OCCN(CC)CC)cc1N", "note": "[Proparacaine]", "values": [{"measurement": "Inactivation of virus", "setting": "equine herpesvirus-4", "value": "can inactivate"}, {"measurement": "Inhibition of secretion of HBV particles containing LHBs in culture medium", "setting": "[1]", "value": "3- to 4 fold"}, {"measurement": "Reduction of HBV virion levels in culture medium", "setting": "hepatitis B virus (HBV)", "value": "~ 3 CT"}, {"measurement": "Fold HBV reduction", "setting": "hepatitis B virus (HBV); 6 days", "value": 6, "unit": "Fold"}, {"measurement": "IC50", "setting": "hepatitis B virus (HBV); Hepatitis B virus, read-out: IC50 against HBV", "value": 1000, "unit": "nM"}, {"measurement": "Level of relaxed circular HBV DNA (RC-DNA) versus untreated control", "setting": "HBV replication [2]", "value": "no reduction"}, {"measurement": "Inactivation of virus", "setting": "feline herpesvirus-1", "value": "can inactivate"}]}, {"molecule": "C=Cc1c(C)c2cc3nc(c4c5[n-]c(cc6nc(cc1[n-]2)C(C)=C6CC)c(C)c5C(=O)[C@@H]4C(=O)OC)[C@@H](CCC(=O)O)[C@@H]3C.[Mg+2]", "note": "[Chlorophyllide]", "values": [{"measurement": "RC or SS DNA levels (cellular HBV DNA)", "setting": "HBV replication [3]", "value": "did not repress"}, {"measurement": "Inactivation of virus", "setting": "Varicella Zoster Virus", "value": "inactivate"}, {"measurement": "Formation and secretion of nucleocapsids", "setting": "HBV virions", "value": "not affected"}, {"measurement": "Viral particles in cell culture medium", "setting": "HBV virions", "value": "reduces viral particles in the cell culture medium in a dose-dependent manner"}, {"measurement": "Inactivation of virus", "setting": "influenza virus", "value": "inactivate"}, {"measurement": "Reduction of HBV virion levels in culture medium", "setting": "hepatitis B virus (HBV)", "value": "~ 2 CT"}, {"measurement": "Fold HBV reduction", "setting": "hepatitis B virus (HBV); 6 days", "value": 4, "unit": "Fold"}]}, {"molecule": "Nc1ccn([C@@H]2CS[C@H](CO)O2)c(=O)n1", "note": "[lamivudine]", "values": [{"measurement": "CT of medium from treated G2.215 cells", "setting": "hepatitis B virus (HBV); 30μM, 6 days, carrier alone CT ~26 undiluted", "value": "30–31 CT"}]}]}
